Results reported in ChEMBL document CHEMBL4038305, “Benzoxaborole Antimalarial Agents. Part 5. Lead Optimization of Novel Amide Pyrazinyloxy Benzoxaboroles and Identification of a Preclinical Candidate” (J Med Chem, 2017).

Experiments:
Plasmodium berghei [1] = assay: Antimalarial activity against Plasmodium berghei infected in Swiss Webster mouse assessed as mouse survival rate at 1 mg/kg administered once daily via oral gavage for 4 consecutive days beginning 1 hr after infection measured on day 6 post infection relative to control; assay type: functional
Method in brief: (§1)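 Mice given an intraperitoneal injection of P. berghei-infected erythrocytes taken from a previously infected animal. Oral dosing once daily for 4 consecutive days, starting 1 h after infection. Vehicle: polyethylene glycol 300/propylene glycol/water (weight ratio 55/25/20). Percent survival recorded daily from day 4 to day 20. Chloroquine 30 mg/kg and vehicle-only groups served as controls.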

Plasmodium falciparum [2] = assay: Antimalarial activity against Plasmodium falciparum T9/94 infected in human erythrocytes assessed as reduction in [3H]-hypoxanthine incorporation preincubated for 24 hrs followed by [3H]-hypoxanthine addition measured after 24 hrs by scintillation counting method; assay type: functional, cell-based
Plasmodium falciparum [3] = assay: Antimalarial activity against intraerythrocytic stage of Plasmodium falciparum assessed as parasite reduction ratio at 30 times IC50 preincubated for 24 hrs followed by [3H]-hypoxanthine addition measured after 24 hrs by scintillation counting method; assay type: functional
Method in brief: (§2)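 In vitro P. falciparum parasite reduction ratio assay run at 10×, 30× and 100× IC50. Derived parameters: lag phase (time to maximal killing), PRR (parasites killed per life cycle) and PCT99.9% (time to clear 99.9% of the initial parasite population).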

Rattus norvegicus [4] = assay: Genotoxicity in rat assessed as micronucleated polychromatic erythrocytes in bone marrow at 2000 mg/kg administered via oral gavage measured after 24 hrs post dose by micronucleus assay (reference value: 0.07 +/- 0.05%); assay type: toxicity, organism-based; conditions: in vivo
Salmonella typhimurium [5] = assay: Genotoxicity in Salmonella typhimurium TA1537 assessed as number of revertants per plate at 1500 ug/plate in absence of rat liver S9 fraction by Ames test (reference value: 19 +/- 9); assay type: toxicity; conditions: salmonella enterica subsp. enterica serovar typhimurium
Salmonella typhimurium [6] = assay: Genotoxicity in Salmonella typhimurium TA100 assessed as number of revertants per plate at 150 ug/plate in presence of rat liver S9 fraction by Ames test (reference value: 141 +/- 1); assay type: toxicity; conditions: salmonella enterica subsp. enterica serovar typhimurium
Lymphocyte [7] = assay: Genotoxicity in human lymphocytes assessed as increase in frequency of micronucleated cells at 40 ug/mL after 28 hrs in absence of rat liver S9 fraction by micronucleus assay (reference value: 0.74%); assay type: toxicity, cell-based
Escherichia coli [8] = assay: Genotoxicity in Escherichia coli WP2uvrA assessed as number of revertants per plate at 150 ug/plate in presence of rat liver S9 fraction by Ames test (reference value: 42 +/- 6); assay type: toxicity
Salmonella typhimurium [9] = assay: Genotoxicity in Salmonella typhimurium TA1537 assessed as number of revertants per plate at 5000 ug/plate in absence of rat liver S9 fraction by Ames test (reference value: 19 +/- 9); assay type: toxicity; conditions: salmonella enterica subsp. enterica serovar typhimurium
Salmonella typhimurium [10] = assay: Genotoxicity in Salmonella typhimurium TA1537 assessed as number of revertants per plate at 500 ug/plate in presence of rat liver S9 fraction by Ames test (reference value: 11 +/- 4); assay type: toxicity; conditions: salmonella enterica subsp. enterica serovar typhimurium
Plasmodium falciparum [11] = assay: Antimalarial activity against Plasmodium falciparum V1/S infected in human erythrocytes assessed as reduction in [3H]-hypoxanthine incorporation preincubated for 24 hrs followed by [3H]-hypoxanthine addition measured after 24 hrs by scintillation counting method; assay type: functional, cell-based
Salmonella typhimurium [12] = assay: Genotoxicity in Salmonella typhimurium TA1537 assessed as number of revertants per plate at 15 ug/plate in absence of rat liver S9 fraction by Ames test (reference value: 19 +/- 9); assay type: toxicity; conditions: salmonella enterica subsp. enterica serovar typhimurium
Salmonella typhimurium [13] = assay: Genotoxicity in Salmonella typhimurium TA100 assessed as number of revertants per plate at 1.5 ug/plate in absence of rat liver S9 fraction by Ames test (reference value: 154 +/- 9); assay type: toxicity; conditions: salmonella enterica subsp. enterica serovar typhimurium
Lymphocyte [14] = assay: Genotoxicity in human lymphocytes assessed as increase in frequency of micronucleated cells at 355.15 ug/mL after 28 hrs in absence of rat liver S9 fraction by micronucleus assay (reference value: 0.74%); assay type: toxicity, cell-based
Lymphocyte [15] = assay: Genotoxicity in human lymphocytes assessed as increase in frequency of micronucleated cells at 80 ug/mL after 3 hrs in absence of rat liver S9 fraction by micronucleus assay (reference value: 0.99%); assay type: toxicity, cell-based
Salmonella typhimurium [16] = assay: Genotoxicity in Salmonella typhimurium TA1535 assessed as number of revertants per plate at 5000 ug/plate in absence of rat liver S9 fraction by Ames test (reference value: 10 +/- 3); assay type: toxicity; conditions: salmonella enterica subsp. enterica serovar typhimurium
Rattus norvegicus [17] = assay: Genotoxicity in rat assessed as micronucleated polychromatic erythrocytes in bone marrow at 500 mg/kg administered via oral gavage measured after 24 hrs post dose by micronucleus assay (reference value: 0.07 +/- 0.05%); assay type: toxicity, organism-based; conditions: in vivo
Escherichia coli [18] = assay: Genotoxicity in Escherichia coli WP2uvrA assessed as number of revertants per plate at 500 ug/plate in absence of rat liver S9 fraction by Ames test (reference value: 45 +/- 9); assay type: toxicity
[19] = Oral bioavailability in Beagle dog at 5 mg/kg by HPLC/MS analysis; assay type: ADME, organism-based, Canis lupus familiaris; conditions: in vivo
Method in brief: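 Female CD-1 mice, male SD rats or beagle dogs given 5 mg/kg by iv injection or oral gavage. Formulation was PEG300/propylene glycol/water 55/25/20, pH 6. Blood samples analysed by HPLC–MS/MS; parameters include AUC0-inf extrapolated to infinity and terminal half-life.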

Escherichia coli [20] = assay: Genotoxicity in Escherichia coli WP2uvrA assessed as number of revertants per plate at 1500 ug/plate in presence of rat liver S9 fraction by Ames test (reference value: 42 +/- 6); assay type: toxicity
Plasmodium falciparum [21] = assay: Antimalarial activity against intraerythrocytic stage of Plasmodium falciparum assessed as parasite reduction ratio at 100 times IC50 preincubated for 24 hrs followed by [3H]-hypoxanthine addition measured after 24 hrs by scintillation counting method; assay type: functional; method in brief: as §2
Salmonella typhimurium [22] = assay: Genotoxicity in Salmonella typhimurium TA1537 assessed as number of revertants per plate at 5000 ug/plate in presence of rat liver S9 fraction by Ames test (reference value: 11 +/- 4); assay type: toxicity; conditions: salmonella enterica subsp. enterica serovar typhimurium
Salmonella typhimurium [23] = assay: Genotoxicity in Salmonella typhimurium TA1535 assessed as number of revertants per plate at 15 ug/plate in absence of rat liver S9 fraction by Ames test (reference value: 10 +/- 3); assay type: toxicity; conditions: salmonella enterica subsp. enterica serovar typhimurium
Salmonella typhimurium [24] = assay: Genotoxicity in Salmonella typhimurium TA1535 assessed as number of revertants per plate at 500 ug/plate in presence of rat liver S9 fraction by Ames test (reference value: 10); assay type: toxicity; conditions: salmonella enterica subsp. enterica serovar typhimurium
Plasmodium falciparum [25] = assay: Antimalarial activity against Plasmodium falciparum Dd2 infected in human erythrocytes assessed as reduction in [3H]-hypoxanthine incorporation preincubated for 24 hrs followed by [3H]-hypoxanthine addition measured after 24 hrs by scintillation counting method; assay type: functional, cell-based
Plasmodium berghei [26] = assay: Antimalarial activity against Plasmodium berghei infected in Swiss Webster mouse assessed as mouse survival rate at 1.1 mg/kg administered once daily via oral gavage for 4 consecutive days beginning 1 hr after infection measured on day 7 post infection relative to control; assay type: functional; method in brief: as §1
Rattus norvegicus [27] = assay: Genotoxicity in rat assessed as micronuclei in polychromatic erythrocyte cells in bone marrow at 500 to 2000 mg/kg administered via oral gavage measured after 24 to 48 hrs post dose by micronucleus assay; assay type: toxicity, organism-based; conditions: in vivo
Plasmodium berghei [28] = assay: Antimalarial activity against Plasmodium berghei infected in Swiss Webster mouse assessed as mouse survival rate at 100 mg/kg administered once daily via oral gavage for 4 consecutive days beginning 1 hr after infection measured on day 19 post infection relative to control; assay type: functional; method in brief: as §1

With `Cc1c(Oc2cnc(C(=O)NC(C)CO)cn2)ccc2c1B(O)OC2` (centres undefined) the survival at 1 mg/kg (Plasmodium berghei [1]) was 20%.

With `Cc1c(Oc2cnc(C(=O)N3CC(C)(O)C3)cn2)ccc2c1B(O)OC2` the IC50 (Plasmodium falciparum [2]) was 0.054 µM, the “log(ratio)” value (Plasmodium falciparum [3]) was 4.9 and the Activity (Rattus norvegicus [4]) was 0.09%. It also gave an Activity (Salmonella typhimurium [5]) of 10, an Activity (Salmonella typhimurium [6]) of 154 and an Activity (Lymphocyte [7]) of 1.18%. It also gave an Activity (Escherichia coli [8]) of 53, an Activity (Salmonella typhimurium [9]) of 10 and an Activity (Salmonella typhimurium [10]) of 17. It also gave an IC50 (Plasmodium falciparum [11]) of 0.063 µM, an Activity (Salmonella typhimurium [12]) of 10 and an Activity (Salmonella typhimurium [13]) of 144. It also gave an Activity (Lymphocyte [14]) of 0.95%, an Activity (Lymphocyte [15]) of 0.81% and an Activity (Salmonella typhimurium [16]) of 4. For the same compound, the Activity (Rattus norvegicus [17]) was 0.03%, the Activity (Escherichia coli [18]) was 55 and the bioavailability [19] was 127%. The Activity (Escherichia coli [20]) was 26, the “log(ratio)” value (Plasmodium falciparum [21]) was 4.9 and the Activity (Salmonella typhimurium [22]) was 9. It also gave an Activity (Salmonella typhimurium [23]) of 13, an Activity (Salmonella typhimurium [24]) of 6 and an IC50 (Plasmodium falciparum [25]) of 0.053 µM.

In the case of `Cc1c(Oc2cnc(C(=O)N3CC(O)(C(F)(F)F)C3)cn2)ccc2c1B(O)OC2`, the survival at 1.1 mg/kg (Plasmodium berghei [26]) is reported as 0%.

For `Cc1c(Oc2cnc(C(=O)NCCO)cn2)ccc2c1B(O)OC2`, the Activity (Rattus norvegicus [27]) was “Non-Toxic”.

With `Cc1c(Oc2cnc(C(=O)N3CC(O)(C(C)C)C3)cn2)ccc2c1B(O)OC2` the survival at 1.1 mg/kg (Plasmodium berghei [26]) was 0% and the survival at 100 mg/kg (Plasmodium berghei [28]) was 80%.
